Measured values taken from ChEMBL document CHEMBL2384906, “Biological activity, design, synthesis and structure activity relationship of some novel derivatives of curcumin containing sulfonamides” (Eur J Med Chem, 2013).
Converted amounts (≈) assume the structure as drawn. The source made the active and inactive calls. The rule behind the calls is not given here.

Columns and labels:
[1] = system: Curvularia lunata; assay: Antifungal activity against Curvularia lunata MTCC 581 assessed as zone of inhibition at 80 uM after 48 hrs by disc diffusion method; format: functional; settings: MTCC 581, 48 h, read-out: IZ
Method in brief: (§1)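 Spores from 4-day potato dextrose agar cultures, suspended in sterile water at 1.5 × 10⁵ CFU/mL. 0.2 mL was spread on potato dextrose agar. 5 mm filter-paper discs soaked with test compound were laid on the lawn. Incubation was 48 h at 28 °C, then the inhibition zone was measured in mm. Fluconazole was the positive control and acetone the negative control.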

[2] = system: Bacillus cereus; assay: Antimicrobial activity against Bacillus cereus MTCC 7350 assessed as diameter of inhibition zone at 40 uM after 24 hrs by Kirby -Baur disc diffusion method; format: functional
Method in brief: (§2)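 Kirby-Bauer disc diffusion was used. Acetone stocks (160 µM) were serially doubled down to 80, 40 and 20 µM. 4 µL of each went onto 5 mm sterile paper discs, which were dried 30 min at 50 °C. Inoculum was 1.5 × 10⁸ CFU/mL diluted to 3 × 10² CFU/mL, and 50 µL was spread on Mueller-Hinton agar. After 24 h at 37 °C the inhibition-zone diameter was measured. Ciprofloxacin served as positive control.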

[3] = system: Pseudomonas aeruginosa; assay: Antimicrobial activity against Pseudomonas aeruginosa ATCC 15499 assessed as diameter of inhibition zone at 40 uM after 24 hrs by Kirby -Baur disc diffusion method; format: functional; method in brief: as §2
[4] = system: Mus musculus; assay: Antiinflammatory activity in mouse assessed as inhibition of carrageenan-induced increase in paw volume at 200 mg/kg administered 1 hr prior to carrageenan challenge measured after 3 hrs relative to control; format: functional
Method in brief: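 Mice were fasted 2 h and placed in groups of five. Controls received saline i.p. Phenylbutazone was given at 100 mg/kg i.p., curcumin at 200 mg/kg i.p., and derivatives at 200 mg/kg. After 1 h, 0.1 mL of 1% carrageenan in saline was injected subplantar into the right hind paw. Paw volume was followed by plethysmometer for 3 h, and % inhibition was calculated as (Vc − Vt)/Vc × 100.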

[5] = system: Bacillus cereus; assay: Antimicrobial activity against Bacillus cereus MTCC 7350 assessed as diameter of inhibition zone at 80 uM after 24 hrs by Kirby -Baur disc diffusion method; format: functional; settings: MTCC 7350, 24 h, read-out: DIZ; method in brief: as §2
[6] = system: Escherichia coli; assay: Antimicrobial activity against Escherichia coli ATCC 35218 assessed as diameter of inhibition zone at 80 uM after 24 hrs by Kirby -Baur disc diffusion method; format: functional; settings: ATCC 35218, 24 h, read-out: DIZ; method in brief: as §2
[7] = system: Escherichia coli; assay: Antimicrobial activity against Escherichia coli ATCC 35218 assessed as diameter of inhibition zone at 20 uM after 24 hrs by Kirby -Baur disc diffusion method; format: functional; settings: ATCC 35218, 24 h, read-out: DIZ; method in brief: as §2
[8] = system: QG-56; assay: Cytotoxicity against human QG56 cells after 24 hrs by MTT assay; format: functional, cell-based
Method in brief: (§3)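 The MTT assay seeded 5 × 10⁴ cells per well and grew them 24 h in RPMI 1640 with compound at 2.5–200 µM. Medium without cells was the blank and adriamycin the positive control. MTT was added for 4 h at 37 °C, formazan was solubilised, and absorbance was read at 570 nm. IC50 is the concentration that cuts viability 50% against untreated cells.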

[9] = system: HepG2; assay: Cytotoxicity against human HepG2 cells after 24 hrs by MTT assay; format: functional, cell-based; method in brief: as §3
[10] = system: Aspergillus flavus; assay: Antifungal activity against Aspergillus flavus MTCC 1021 assessed as zone of inhibition at 80 uM after 48 hrs by disc diffusion method; format: functional; method in brief: as §1
[11] = system: Pseudomonas aeruginosa; assay: Antimicrobial activity against Pseudomonas aeruginosa ATCC 15499 assessed as diameter of inhibition zone at 20 uM after 24 hrs by Kirby -Baur disc diffusion method; format: functional; method in brief: as §2
[12] = system: Salmonella typhi; assay: Antimicrobial activity against Salmonella typhi ATCC 23564 assessed as diameter of inhibition zone at 20 uM after 24 hrs by Kirby -Baur disc diffusion method; format: functional
[13] = system: HCT-116; assay: Cytotoxicity against human HCT116 cells after 24 hrs by MTT assay; format: functional, cell-based; method in brief: as §3
[14] = system: Bacillus cereus; assay: Antimicrobial activity against Bacillus cereus MTCC 7350 after 24 hrs by broth micro serial dilution method; format: functional; settings: MTCC 7350, 24 h
Method in brief: (§4)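 This was broth microdilution in autoclaved Mueller-Hinton broth. 150 µL of compound per well was serially diluted […], and 50 µL of test organism was added. Plates were incubated 24 h at 37 °C and optical density was read.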

[15] = system: Trichoderma viride; assay: Antifungal activity against Trichoderma viride MTCC 1107 assessed as zone of inhibition at 80 uM after 48 hrs by disc diffusion method; format: functional; settings: MTCC 1107, 48 h, read-out: IZ; method in brief: as §1
[16] = system: Staphylococcus aureus; assay: Antimicrobial activity against Staphylococcus aureus ATCC 11632 after 24 hrs by broth micro serial dilution method; format: functional; settings: ATCC 11632, 24 h; method in brief: as §4
[17] = system: Salmonella typhi; assay: Antimicrobial activity against Salmonella typhi ATCC 23564 assessed as diameter of inhibition zone at 80 uM after 24 hrs by Kirby -Baur disc diffusion method; format: functional, Salmonella enterica subsp. enterica serovar Typhi; settings: Salmonella enterica, ATCC 23564, 24 h; read-out: DIZ
[18] = system: Pseudomonas aeruginosa; assay: Antimicrobial activity against Pseudomonas aeruginosa ATCC 15499 after 24 hrs by broth micro serial dilution method; format: functional; settings: ATCC 15499, 24 h; method in brief: as §4
[19] = system: Staphylococcus aureus; assay: Antimicrobial activity against Staphylococcus aureus ATCC 11632 assessed as diameter of inhibition zone at 80 uM after 24 hrs by Kirby -Baur disc diffusion method; format: functional; settings: ATCC 11632, 24 h, read-out: DIZ; method in brief: as §2
[20] = system: Trichoderma viride; assay: Antifungal activity against Trichoderma viride MTCC 1107 assessed as zone of inhibition at 40 uM after 48 hrs by disc diffusion method; format: functional; settings: MTCC 1107, 48 h, read-out: IZ; method in brief: as §1
[21] = system: Escherichia coli; assay: Antimicrobial activity against Escherichia coli ATCC 35218 assessed as diameter of inhibition zone at 40 uM after 24 hrs by Kirby -Baur disc diffusion method; format: functional; settings: ATCC 35218, 24 h, read-out: DIZ; method in brief: as §2
[22] = system: Curvularia lunata; assay: Antifungal activity against Curvularia lunata MTCC 581 assessed as zone of inhibition at 20 uM after 48 hrs by disc diffusion method; format: functional; settings: MTCC 581, 48 h, read-out: IZ; method in brief: as §1
[23] = system: Salmonella typhi; assay: Antimicrobial activity against Salmonella typhi ATCC 23564 assessed as diameter of inhibition zone at 40 uM after 24 hrs by Kirby -Baur disc diffusion method; format: functional
[24] = system: Staphylococcus aureus; assay: Antimicrobial activity against Staphylococcus aureus ATCC 11632 assessed as diameter of inhibition zone at 40 uM after 24 hrs by Kirby -Baur disc diffusion method; format: functional; method in brief: as §2
[25] = system: Pseudomonas aeruginosa; assay: Antimicrobial activity against Pseudomonas aeruginosa ATCC 15499 assessed as diameter of inhibition zone at 80 uM after 24 hrs by Kirby -Baur disc diffusion method; format: functional; settings: ATCC 15499, 24 h, read-out: DIZ; method in brief: as §2
[26] = system: Trichoderma viride; assay: Antifungal activity against Trichoderma viride MTCC 1107 after 48 hrs; format: functional; settings: MTCC 1107, 48 h
[27] = system: HeLa; assay: Cytotoxicity against human HeLa cells after 24 hrs by MTT assay; format: functional, cell-based; method in brief: as §3
[28] = system: Curvularia lunata; assay: Antifungal activity against Curvularia lunata MTCC 581 assessed as zone of inhibition at 40 uM after 48 hrs by disc diffusion method; format: functional; settings: MTCC 581, 48 h, read-out: IZ; method in brief: as §1
[29] = system: Aspergillus flavus; assay: Antifungal activity against Aspergillus flavus MTCC 1021 after 48 hrs; format: functional
[30] = system: Trichoderma viride; assay: Antifungal activity against Trichoderma viride MTCC 1107 assessed as zone of inhibition at 20 uM after 48 hrs by disc diffusion method; format: functional; settings: MTCC 1107, 48 h, read-out: IZ; method in brief: as §1
[31] = system: Aspergillus niger; assay: Antifungal activity against Aspergillus niger MTCC 1108 assessed as zone of inhibition at 80 uM after 48 hrs by disc diffusion method; format: functional; method in brief: as §1
[32] = system: Curvularia lunata; assay: Antifungal activity against Curvularia lunata MTCC 581 after 48 hrs; format: functional; settings: MTCC 581, 48 h
[33] = system: Escherichia coli; assay: Antimicrobial activity against Escherichia coli ATCC 35218 after 24 hrs by broth micro serial dilution method; format: functional; settings: ATCC 35218, 24 h; method in brief: as §4
[34] = system: Staphylococcus aureus; assay: Antimicrobial activity against Staphylococcus aureus ATCC 11632 assessed as diameter of inhibition zone at 20 uM after 24 hrs by Kirby -Baur disc diffusion method; format: functional; method in brief: as §2
[35] = system: Aspergillus niger; assay: Antifungal activity against Aspergillus niger MTCC 1108 after 48 hrs; format: functional
[36] = system: Bacillus cereus; assay: Antimicrobial activity against Bacillus cereus MTCC 7350 assessed as diameter of inhibition zone at 20 uM after 24 hrs by Kirby -Baur disc diffusion method; format: functional; method in brief: as §2
[37] = system: Salmonella typhi; assay: Antimicrobial activity against Salmonella typhi ATCC 23564 after 24 hrs by broth micro serial dilution method; format: functional, Salmonella enterica subsp. enterica serovar Typhi; settings: Salmonella enterica, ATCC 23564, 24 h
[38] = Salmonella enterica subsp. enterica serovar Typhi
[39] = ATCC 15499, 24 h, read-out: DIZ
[40] = Salmonella enterica, ATCC 23564, 24 h, read-out: DIZ
[41] = ATCC 11632, 24 h, read-out: DIZ

## COc1cc(/C=C/c2nn(-c3ccccc3)c(/C=C/c3ccc(O)c(OC)c3)c2/N=N/c2ccc(S(=O)(=O)Nc3cc(C)on3)cc2)ccc1O
[1]
  zone of inhibition at 80 µM: 13 mm
[2]
  diameter of the inhibition zone (DIZ): inactive
[3]
  diameter of the inhibition zone (DIZ): inactive
[4]
  inhibition in vivo at 200 mg/kg: 25.8%
[5]
  zone of inhibition at 80 µM: 10 mm
[6]
  zone of inhibition at 80 µM: 12 mm
[7]
  zone of inhibition at 20 µM: 9 mm
[8]
  IC50: > 100 µM
[9]
  IC50: Not Active
[10]
  inhibition zone (IZ): inactive
[11]
  diameter of the inhibition zone (DIZ): inactive
[12]; [38]
  diameter of the inhibition zone (DIZ): inactive
[13]
  IC50: Not Active
[14]
  MIC: > 80 µM
[15]
  zone of inhibition at 80 µM: 13 mm
[16]
  MIC: > 80 µM
[17]
  zone of inhibition at 80 µM: 10 mm
[18]
  MIC: > 80 µM
[19]
  zone of inhibition at 80 µM: 10 mm
[20]
  zone of inhibition at 40 µM: 11 mm
[21]
  zone of inhibition at 40 µM: 10 mm
[22]
  zone of inhibition at 20 µM: 9 mm
[23]; [38]
  diameter of the inhibition zone (DIZ): inactive
[24]
  diameter of the inhibition zone (DIZ): inactive
[25]
  zone of inhibition at 80 µM: 11 mm
[26]
  MIC: 40 µM (≈ 28.2 µg/mL)
[27]
  IC50: 100 µM
[28]
  zone of inhibition at 40 µM: 11 mm
[29]
  MIC: inactive
[30]
  zone of inhibition at 20 µM: 9 mm
[31]
  inhibition zone (IZ): inactive
[32]
  MIC: 80 µM (≈ 56.4 µg/mL)
[33]
  MIC: > 80 µM
[34]
  diameter of the inhibition zone (DIZ): inactive
[35]
  MIC: inactive
[36]
  diameter of the inhibition zone (DIZ): inactive
[37]
  MIC: > 80 µM

## O=C(O)c1cn(C2CC2)c2cc(N3CCNCC3)c(F)cc2c1=O [CIPROFLOXACIN]
[2]; MTCC 7350, 24 h, read-out: DIZ
  zone of inhibition at 40 µM: 34 mm
[3]; [39]
  zone of inhibition at 40 µM: 34 mm
[5]
  zone of inhibition at 80 µM: 37 mm
[6]
  zone of inhibition at 80 µM: 36 mm
[7]
  zone of inhibition at 20 µM: 29 mm
[11]; [39]
  zone of inhibition at 20 µM: 31 mm
[12]; [40]
  zone of inhibition at 20 µM: 37 mm
[14]
  MIC: 0.63 µM (≈ 0.209 µg/mL)
[16]
  MIC: 1.25 µM (≈ 0.414 µg/mL)
[17]
  zone of inhibition at 80 µM: 52 mm
[18]
  MIC: 1.25 µM (≈ 0.414 µg/mL)
[19]
  zone of inhibition at 80 µM: 36 mm
[21]
  zone of inhibition at 40 µM: 32 mm
[23]; [40]
  zone of inhibition at 40 µM: 44 mm
[24]; [41]
  zone of inhibition at 40 µM: 32 mm
[25]
  zone of inhibition at 80 µM: 38 mm
[33]
  MIC: 1.25 µM (≈ 0.414 µg/mL)
[34]; [41]
  zone of inhibition at 20 µM: 29 mm
[36]; MTCC 7350, 24 h, read-out: DIZ
  zone of inhibition at 20 µM: 32 mm
[37]
  MIC: 2.5 µM (≈ 0.828 µg/mL)
